The record followed here is ChEMBL document CHEMBL4043061, “Potent, Selective, Allosteric Inhibition of Human Plasmin by Sulfated Non-Saccharide Glycosaminoglycan Mimetics” (J Med Chem, 2017).

Assay [1] has as its target T1, Plasminogen (Homo sapiens, UniProt P00747). As to the kind of experiment: Allosteric inhibition of full length human plasmin by using chromogenic substrate spectrozyme PL preincubated for 5 mins followed by substrate addition by spectrophotometric method. In a few lines: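 Inhibitor added from 0–20 mM aqueous stocks, or vehicle. After 5 min, Spectrozyme PL added (1 mM stock). Residual activity taken from initial rate of A405 rise. Logistic fit gives IC50, efficacy and Hill slope.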

For assay [2], the target named is T1, Plasminogen. As to the kind of experiment: Binding affinity to human plasmin assessed as loss of intrinsic tryptophan fluorescence at 250 uM by spectrofluorometric method.
The next assay concerns the target Prothrombin (Homo sapiens, UniProt P00734). As to the kind of experiment: Inhibition of human thrombin by using chromogenic substrate spectrozyme TH preincubated for 5 mins followed by substrate addition by spectrophotometric method. In a few lines: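 Thrombin at 6 nM final, 25 °C, in 20 mM Tris-HCl pH 7.4 with 100 mM NaCl, 2.5 mM CaCl2, 0.1% PEG8000, 0.02% Tween80. Inhibitor (0–20 mM stock) or vehicle preincubated 5 min with enzyme. Spectrozyme TH added (1.0 mM stock). Residual activity read as initial rate of A405 increase and fitted to a sigmoidal dose–response curve.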

The next assay has as its target Coagulation factor X (Homo sapiens, UniProt P00742). As to the kind of experiment: Inhibition of human F10a by using chromogenic substrate spectrozyme F10a preincubated for 5 mins followed by substrate addition by spectrophotometric method. In a few lines: (§1)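 Tris-HCl pH 7.4 buffer (100 mM NaCl, 2.5 mM CaCl2, 0.1% PEG8000, 0.02% Tween80) at 37 °C; factor IXa buffer also held 33% ethylene glycol. Final enzyme: factor Xa 1.09 nM, XIa 0.75 nM, XIIa 10 nM, IXa 250 nM, trypsin 0.145 µg/mL, chymotrypsin […]. Inhibitor from 0–20 mM stock, 5 min preincubation, then substrate. Initial A405 rate, sigmoidal dose–response fit.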

The next assay concerns the target Coagulation factor XI (Homo sapiens, UniProt P03951). Put plainly: Inhibition of human F11a by using chromogenic substrate S-2366 preincubated for 5 mins followed by substrate addition by spectrophotometric method. In a few lines: as §1
A further assay deals with Coagulation factor IX (Homo sapiens, UniProt P00740). Put plainly: Inhibition of human F9a by using chromogenic substrate spectrozyme F9a preincubated for 5 mins followed by substrate addition by spectrophotometric method.
Coagulation factor IX, sequence (P00740 47-191 limits assumed): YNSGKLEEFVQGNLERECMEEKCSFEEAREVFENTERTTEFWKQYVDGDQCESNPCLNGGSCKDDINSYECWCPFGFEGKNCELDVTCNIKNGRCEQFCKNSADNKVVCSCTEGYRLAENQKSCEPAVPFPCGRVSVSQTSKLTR
Coagulation factor IX, sequence (P00740 227-461 limits assumed): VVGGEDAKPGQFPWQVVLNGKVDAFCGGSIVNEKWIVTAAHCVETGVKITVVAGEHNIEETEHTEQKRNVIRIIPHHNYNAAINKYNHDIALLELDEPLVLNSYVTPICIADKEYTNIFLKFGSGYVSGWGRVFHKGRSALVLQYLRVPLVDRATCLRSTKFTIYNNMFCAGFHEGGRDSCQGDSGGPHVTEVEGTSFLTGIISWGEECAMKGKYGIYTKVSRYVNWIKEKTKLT
Another assay concerns the target T2, Coagulation factor XII (Homo sapiens, UniProt P00748).
T2 sequence (P00748 whole entry): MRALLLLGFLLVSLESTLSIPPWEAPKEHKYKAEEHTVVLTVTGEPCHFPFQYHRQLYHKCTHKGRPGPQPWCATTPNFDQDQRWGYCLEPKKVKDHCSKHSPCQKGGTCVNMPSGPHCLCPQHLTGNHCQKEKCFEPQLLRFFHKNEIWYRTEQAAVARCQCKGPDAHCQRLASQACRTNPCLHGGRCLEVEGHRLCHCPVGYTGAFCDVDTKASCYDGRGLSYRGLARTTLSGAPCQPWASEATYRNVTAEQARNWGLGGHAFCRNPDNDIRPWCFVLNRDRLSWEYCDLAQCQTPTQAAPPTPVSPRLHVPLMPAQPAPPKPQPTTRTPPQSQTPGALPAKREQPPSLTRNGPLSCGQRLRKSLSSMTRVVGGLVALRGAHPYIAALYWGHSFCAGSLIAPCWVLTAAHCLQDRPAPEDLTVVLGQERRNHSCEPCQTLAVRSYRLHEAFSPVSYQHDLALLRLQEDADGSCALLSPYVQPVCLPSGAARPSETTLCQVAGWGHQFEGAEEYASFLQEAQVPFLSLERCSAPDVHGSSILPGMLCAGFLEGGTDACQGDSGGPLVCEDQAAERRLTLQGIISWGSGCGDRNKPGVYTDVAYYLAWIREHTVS
As to the kind of experiment: Inhibition of human F12a by using chromogenic substrate spectrozyme F12a preincubated for 5 mins followed by substrate addition by spectrophotometric method.

Assay [3] is described as follows: Inhibition of human trypsin using chromogenic substrate SS-2222 preincubated for 5 mins followed by substrate addition by spectrophotometric method. In a few lines: as §1
Assay [4] is described as follows: Inhibition of human chymotrypsin using chromogenic substrate spectrozyme Cty preincubated for 5 mins followed by substrate addition by spectrophotometric method. In a few lines: as §1
Assay [5] addresses T1, Plasminogen. As to the kind of experiment: Binding affinity to human dansyl-EGR-chloromethylketone-plasmin complex assessed as loss of intrinsic tryptophan fluorescence by spectrofluorometric method.

Each structure is given as a SMILES string. A value given as a limit tells only on which side of the number the result lay.

T1 sequence (P00747 97-580 limits assumed): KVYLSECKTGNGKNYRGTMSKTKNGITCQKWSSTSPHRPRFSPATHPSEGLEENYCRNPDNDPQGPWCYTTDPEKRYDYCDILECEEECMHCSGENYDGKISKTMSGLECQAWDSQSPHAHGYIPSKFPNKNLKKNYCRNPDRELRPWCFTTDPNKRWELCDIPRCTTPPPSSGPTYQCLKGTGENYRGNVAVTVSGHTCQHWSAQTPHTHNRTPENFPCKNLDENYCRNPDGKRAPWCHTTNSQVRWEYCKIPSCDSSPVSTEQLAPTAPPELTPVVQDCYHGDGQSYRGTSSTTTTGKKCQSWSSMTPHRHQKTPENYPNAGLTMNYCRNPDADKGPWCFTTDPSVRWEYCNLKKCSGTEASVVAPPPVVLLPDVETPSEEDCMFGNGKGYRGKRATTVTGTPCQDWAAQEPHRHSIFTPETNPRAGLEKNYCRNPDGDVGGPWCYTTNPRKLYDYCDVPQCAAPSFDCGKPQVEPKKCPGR
T1 sequence (P00747 581-810 limits assumed): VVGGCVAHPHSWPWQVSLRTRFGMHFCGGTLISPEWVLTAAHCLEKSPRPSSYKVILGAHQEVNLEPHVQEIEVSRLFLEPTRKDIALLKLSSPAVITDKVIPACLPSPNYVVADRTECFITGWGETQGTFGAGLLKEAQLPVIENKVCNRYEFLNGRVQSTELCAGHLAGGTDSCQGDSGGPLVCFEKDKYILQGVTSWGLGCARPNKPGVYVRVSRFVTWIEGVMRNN
Coagulation factor XI, sequence (P03951 19-387 limits assumed): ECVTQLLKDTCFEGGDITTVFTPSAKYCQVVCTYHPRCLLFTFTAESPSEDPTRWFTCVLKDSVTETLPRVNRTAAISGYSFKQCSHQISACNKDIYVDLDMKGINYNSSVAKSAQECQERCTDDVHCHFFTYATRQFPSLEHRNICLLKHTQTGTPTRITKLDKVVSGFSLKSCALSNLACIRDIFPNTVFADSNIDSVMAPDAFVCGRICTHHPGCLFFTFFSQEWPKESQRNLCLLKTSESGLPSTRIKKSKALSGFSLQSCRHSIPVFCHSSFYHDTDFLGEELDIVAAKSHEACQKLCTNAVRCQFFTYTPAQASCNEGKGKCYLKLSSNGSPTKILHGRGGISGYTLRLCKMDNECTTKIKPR
Coagulation factor XI, sequence (P03951 388-625 limits assumed): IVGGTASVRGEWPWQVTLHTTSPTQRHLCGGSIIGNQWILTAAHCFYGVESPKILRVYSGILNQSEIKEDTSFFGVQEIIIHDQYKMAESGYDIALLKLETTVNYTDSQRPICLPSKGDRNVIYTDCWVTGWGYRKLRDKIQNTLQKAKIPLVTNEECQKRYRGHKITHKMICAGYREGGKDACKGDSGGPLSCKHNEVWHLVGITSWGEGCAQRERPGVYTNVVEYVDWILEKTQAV
Coagulation factor X, sequence (P00742 41-179 limits assumed): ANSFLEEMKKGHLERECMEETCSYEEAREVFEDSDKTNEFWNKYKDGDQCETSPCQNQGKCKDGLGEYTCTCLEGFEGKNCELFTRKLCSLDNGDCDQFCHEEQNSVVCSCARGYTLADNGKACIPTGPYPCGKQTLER
Coagulation factor X, sequence (P00742 235-488 limits assumed): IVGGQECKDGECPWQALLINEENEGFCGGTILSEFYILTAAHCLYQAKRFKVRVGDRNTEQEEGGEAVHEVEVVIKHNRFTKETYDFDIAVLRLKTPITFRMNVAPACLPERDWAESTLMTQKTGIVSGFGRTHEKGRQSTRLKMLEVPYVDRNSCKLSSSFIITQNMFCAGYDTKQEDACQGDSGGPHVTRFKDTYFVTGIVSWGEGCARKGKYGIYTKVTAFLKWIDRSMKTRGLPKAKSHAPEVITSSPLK

What is called IC50 is the point on the concentration scale where inhibition reaches its midpoint. Read a high IC50 as lower potency. On Plasminogen [1], `O=c1cc(-c2ccc(OS(=O)(=O)O)cc2)oc2cc(OS(=O)(=O)O)cc(OCCCCOc3cc(OS(=O)(=O)O)cc4oc(-c5ccc(OS(=O)(=O)O)cc5)cc(=O)c34)c12` showed an IC50 of 282 µM.
As usually defined, the Kd is the concentration at which binding is half-saturated. Regarding `O=c1cc(-c2ccc(OS(=O)(=O)O)cc2)oc2cc(OS(=O)(=O)O)cc(OC/C=C/COc3cc(OS(=O)(=O)O)cc4oc(-c5ccc(OS(=O)(=O)O)cc5)cc(=O)c34)c12`, on Plasminogen [1], the IC50 came out at 121 µM. Besides, the equilibrium dissociation constant (Kd) at Plasminogen [2] was 3.6 µM.
Regarding `O=c1c(O)c(-c2ccc(O)c(O)c2)oc2cc(O)cc(OCc3ccc(COc4cc(O)cc5oc(-c6ccc(O)c(O)c6)c(O)c(=O)c45)cc3)c12`, the half-maximal inhibitory concentration (IC50) was 267 µM against Prothrombin, 116 µM against Plasminogen [1], 212 µM against Coagulation factor X and 208 µM against Coagulation factor XI.
At Plasminogen [1], `O=c1cc(-c2ccc(OS(=O)(=O)O)cc2)oc2cc(OS(=O)(=O)O)cc(OCc3ccc(-c4ccc(COc5cc(OS(=O)(=O)O)cc6oc(-c7ccc(OS(=O)(=O)O)cc7)cc(=O)c56)cc4)cc3)c12` came in with an IC50 of 47 µM.
Still for that read-out and setting: under `O=c1c(OS(=O)(=O)O)c(-c2ccc(OS(=O)(=O)O)c(OS(=O)(=O)O)c2)oc2cc(OS(=O)(=O)O)cc(OCc3cccc(COc4cc(OS(=O)(=O)O)cc5oc(-c6ccc(OS(=O)(=O)O)c(OS(=O)(=O)O)c6)c(OS(=O)(=O)O)c(=O)c45)n3)c12` stands 231 µM; under `O=c1c(OS(=O)(=O)O)c(-c2ccc(OS(=O)(=O)O)c(OS(=O)(=O)O)c2)oc2cc(OS(=O)(=O)O)cc(OCc3cccc(COc4cc(OS(=O)(=O)O)cc5oc(-c6ccc(OS(=O)(=O)O)c(OS(=O)(=O)O)c6)c(OS(=O)(=O)O)c(=O)c45)c3)c12`, 73 µM; under `O=c1cc(-c2ccc(OS(=O)(=O)O)cc2)oc2cc(OS(=O)(=O)O)cc(OCc3cccc(COc4cc(OS(=O)(=O)O)cc5oc(-c6ccc(OS(=O)(=O)O)cc6)cc(=O)c45)c3)c12`, 34 µM.
With `O=c1c(OS(=O)(=O)O)c(-c2ccc(OS(=O)(=O)O)c(OS(=O)(=O)O)c2)oc2cc(OS(=O)(=O)O)cc(OCc3ccc(COc4cc(OS(=O)(=O)O)cc5oc(-c6ccc(OS(=O)(=O)O)c(OS(=O)(=O)O)c6)c(OS(=O)(=O)O)c(=O)c45)cc3)c12`, the IC50 is 156 µM against Prothrombin; 505 µM on Coagulation factor X; 180 µM against Coagulation factor XI; greater than 2000 µM against Coagulation factor IX; greater than 1000 µM on Coagulation factor XII; greater than 440 µM in [3]. In assay [4], this molecule gave an IC50 of 196 µM.
`O=c1cc(-c2ccc(OS(=O)(=O)O)cc2)oc2cc(OS(=O)(=O)O)cc(OCCOc3cc(OS(=O)(=O)O)cc4oc(-c5ccc(OS(=O)(=O)O)cc5)cc(=O)c34)c12` displayed an IC50 at Plasminogen [1] of 71 µM.
Same read-out and setting: under `O=c1cc(-c2ccc(OS(=O)(=O)O)cc2)oc2cc(OS(=O)(=O)O)cc(OCc3ccc(COc4cc(OS(=O)(=O)O)cc5oc(-c6ccc(OS(=O)(=O)O)c(OS(=O)(=O)O)c6)c(OS(=O)(=O)O)c(=O)c45)cc3)c12` stands 14 µM; under `O=c1cc(-c2ccc(OS(=O)(=O)O)cc2)oc2cc(OS(=O)(=O)O)cc(OCCCOc3cc(OS(=O)(=O)O)cc4oc(-c5ccc(OS(=O)(=O)O)cc5)cc(=O)c34)c12`, greater than 1000 µM; under `O=c1cc(-c2ccc(OS(=O)(=O)O)cc2)oc2cc(OS(=O)(=O)O)cc(OCc3ccc(COc4cc(OS(=O)(=O)O)cc5oc(-c6ccc(OS(=O)(=O)O)cc6)cc(=O)c45)cc3)c12`, 34 µM.
As to `Cc1cc(COc2cc(OS(=O)(=O)O)cc3oc(-c4ccc(OS(=O)(=O)O)cc4)cc(=O)c23)c(C)cc1COc1cc(OS(=O)(=O)O)cc2oc(-c3ccc(OS(=O)(=O)O)cc3)cc(=O)c12`, it took 20 µM to reach half-maximal inhibition against Plasminogen [1] (IC50). In addition, the figures for the dissociation constant (Kd) at Plasminogen [2] and at Plasminogen [5] were 1.9 µM and 5.4 µM, respectively.
In turn, `O=c1c(OS(=O)(=O)O)c(-c2ccc(OS(=O)(=O)O)c(OS(=O)(=O)O)c2)oc2cc(OS(=O)(=O)O)cc(OCc3ccc(-c4ccc(COc5cc(OS(=O)(=O)O)cc6oc(-c7ccc(OS(=O)(=O)O)c(OS(=O)(=O)O)c7)c(OS(=O)(=O)O)c(=O)c56)cc4)cc3)c12` gave an IC50 against Plasminogen [1] of 37 µM.
Take `Cc1cc(COc2cc(OS(=O)(=O)O)cc3oc(-c4ccc(OS(=O)(=O)O)c(OS(=O)(=O)O)c4)c(OS(=O)(=O)O)c(=O)c23)c(C)cc1COc1cc(OS(=O)(=O)O)cc2oc(-c3ccc(OS(=O)(=O)O)c(OS(=O)(=O)O)c3)c(OS(=O)(=O)O)c(=O)c12`: half-maximal inhibition on Plasminogen [1] (IC50) was put at 6.5 µM. For the same molecule, the equilibrium dissociation constant (Kd) at Plasminogen [2] was found to be 1 µM.
For `O=c1cc(-c2ccc(OS(=O)(=O)O)cc2)oc2cc(OS(=O)(=O)O)cc(OCc3cccc(COc4cc(OS(=O)(=O)O)cc5oc(-c6ccc(OS(=O)(=O)O)cc6)cc(=O)c45)n3)c12`, the IC50 against Plasminogen [1] came to 42 µM.
